Tests used:
[1] = target: Gastrin-releasing peptide receptor (Rattus norvegicus, UniProt P52500); assay: In vitro binding affinity against bombesin / GRP receptors on rat pancreatic acini.
Outline: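 Male Wistar rat dispersed pancreatic acini (about 1 mg/mL protein) incubated 60 min at 37 °C with 20 pM (3-[125I]iodotyrosyl15)GRP and varying analogue; pellet centrifuged at 10000g, washed twice, counted. Nonspecific binding with 10 μM unlabeled BN. Specific binding as %, mean ± SD of three experiments in duplicate.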

[2] = Binding affinity against BN (bombesin) / GRP receptors in Swiss 3T3 cells; format: cell-based, Mus musculus
Outline: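 Intact Swiss 3T3 cells (seeded 10⁵/well, 24 h in serum-free medium with 0.2% BSA) incubated 1 h at 22 °C in DMEM/0.2% BSA with 20 pM (3-[125I]iodotyrosyl15)GRP and varying compound; washed with cold PBS/0.2% BSA, NaOH-solubilized, radioactivity counted. Nonspecific binding with 10 μM BN. Duplicates, at least three separate trials.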

Rattus norvegicus = species on record: Rattus norvegicus; assay: Compound was tested for stimulating amylase secretion on rat pancreatic acini.; format: functional, organism-based
Outline: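 Dispersed pancreatic acini from male Wistar rats (200-300 g), about 1 mg protein/mL, incubated 30 min at 37 °C in HEPES pH 7.4 buffer with 1% BSA; amylase by Phadebas method, expressed as % of maximal BN response. Antagonism: varying analogue with 1 nM BN. Duplicate incubations.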

[3] = Compound was tested for stimulating [3H]-thymidine accumulation in Swiss 3T3 cells.; format: functional, cell-based; settings: Mus musculus, NIH3T3, 24 h
Outline: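 Swiss 3T3 cells seeded 10⁵/well, 24 h in medium with 0.2% BSA without serum, then 24 h in DMEM/0.2% BSA; treated 24 h at 37 °C with varying analogue alone or with 10^-7 M BN, then 0.5 μCi [3H]thymidine for 2 h; TCA-precipitable radioactivity after NaOH solubilization. Agonism tested up to 10^-6 M.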

Gastrin-releasing peptide receptor, sequence (P52500 whole entry): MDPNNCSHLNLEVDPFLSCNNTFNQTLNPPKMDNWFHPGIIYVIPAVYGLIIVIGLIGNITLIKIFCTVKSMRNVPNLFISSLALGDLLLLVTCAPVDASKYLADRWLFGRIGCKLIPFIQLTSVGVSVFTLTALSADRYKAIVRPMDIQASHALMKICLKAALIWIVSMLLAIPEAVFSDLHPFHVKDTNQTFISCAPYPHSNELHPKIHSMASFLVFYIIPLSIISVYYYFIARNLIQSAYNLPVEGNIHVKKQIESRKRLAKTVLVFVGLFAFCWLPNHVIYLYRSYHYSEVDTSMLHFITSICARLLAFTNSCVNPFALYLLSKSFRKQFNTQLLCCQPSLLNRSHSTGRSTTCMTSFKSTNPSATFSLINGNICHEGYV

SMILES | Ki [1] | Ki [2] | EC50 (Rattus norvegicus) | EC50 [3]
CC(C)C[C@H](NC(=O)[C@H](CC(C)C)NC(=O)[C@H](Cc1cnc[nH]1)NC(=O)CN1CC[C@H](NC(=O)[C@H](C)NC(=O)[C@H](Cc2c[nH]c3ccccc23)NC(=O)[C@H](CCC(N)=O)NC(=O)[C@H](N)Cc2ccccc2)C1=O)C(N)=O | 225 nM |  |  | 
COC(=O)[C@H](CC(C)C)NC(=O)[C@H](Cc1c[nH]cn1)NC(=O)CN1CCCC[C@H](NC(=O)[C@H](C)NC(=O)[C@H](Cc2c[nH]c3ccccc23)NC(=O)[C@H](CCC(N)=O)NC(=O)[C@H](N)Cc2ccccc2)C1=O | 5.2 nM | 2 nM |  | 
CC(C)C[C@H](NC(=O)[C@H](CC(C)C)NC(=O)[C@H](Cc1c[nH]cn1)NC(=O)CN1CCCC[C@H](NC(=O)[C@H](C)NC(=O)[C@H](Cc2c[nH]c3ccccc23)NC(=O)[C@H](CCC(N)=O)NC(=O)CCc2ccc(O)cc2)C1=O)C(N)=O | 1.8 nM | 2 nM | 0.05 nM | 0.2 nM
CCCCC(O)[C@@H](CC(C)C)NC(=O)[C@H](Cc1c[nH]cn1)NC(=O)CN1CCCC[C@H](NC(=O)[C@H](C)NC(=O)[C@H](Cc2c[nH]c3ccccc23)NC(=O)[C@H](CCC(N)=O)NC(=O)[C@H](N)Cc2ccccc2)C1=O (some centres undefined) | 9 nM | 2 nM |  | 
COC(=O)[C@H](CC(C)C)NC(=O)[C@H](Cc1c[nH]cn1)NC(=O)CN1CCCC[C@H](NC(=O)[C@H](C)NC(=O)[C@H](Cc2c[nH]c3ccccc23)NC(=O)[C@H](CCC(N)=O)NC(=O)CCc2ccc(O)cc2)C1=O | 3.1 nM | 1.2 nM |  | 
CC(C)C[C@H](NC(=O)[C@H](CC(C)C)NC(=O)[C@H](Cc1c[nH]cn1)NC(=O)CN1C(=O)[C@@H](NC(=O)[C@H](C)NC(=O)[C@H](Cc2c[nH]c3ccccc23)NC(=O)[C@H](CCC(N)=O)NC(=O)[C@H](N)Cc2ccccc2)N=C(c2ccccc2)c2ccccc21)C(N)=O | 500 nM |  |  | 
CC(C)C[C@@H](NC(=O)[C@H](Cc1c[nH]cn1)NC(=O)CN1CCCC[C@H](NC(=O)[C@H](C)NC(=O)[C@H](Cc2c[nH]c3ccccc23)NC(=O)[C@H](CCC(N)=O)NC(=O)CCc2ccc(O)cc2)C1=O)C(=O)NO | 13 nM | 11 nM |  | 
CC(C)C[C@@H](NC(=O)[C@H](Cc1c[nH]cn1)NC(=O)CN1CCCC[C@H](NC(=O)[C@H](C)NC(=O)[C@H](Cc2c[nH]c3ccccc23)NC(=O)[C@H](CCC(N)=O)NC(=O)[C@H](N)Cc2ccccc2)C1=O)C(=O)NO | 127 nM | 53 nM |  | 
CCCCC(O)[C@@H](CC(C)C)NC(=O)[C@H](Cc1c[nH]cn1)NC(=O)CN1CCCC[C@H](NC(=O)[C@H](C)NC(=O)[C@H](Cc2c[nH]c3ccccc23)NC(=O)[C@H](CCC(N)=O)NC(=O)CCc2ccc(O)cc2)C1=O (some centres undefined) | 3.8 nM | 0.8 nM |  | 
CC(C)C[C@H](NC(=O)[C@H](CC(C)C)NC(=O)[C@H](Cc1c[nH]cn1)NC(=O)CN1CCCC[C@H](NC(=O)[C@H](C)NC(=O)[C@H](Cc2c[nH]c3ccccc23)NC(=O)[C@H](CCC(N)=O)NC(=O)[C@H](N)Cc2ccccc2)C1=O)C(N)=O | 1.7 nM | 1 nM | 0.22 nM | 0.02 nM
CC(C)C[C@H](NC(=O)[C@H](CC(C)C)NC(=O)[C@H](Cc1cnc[nH]1)NC(=O)c1ccc(NC(=O)[C@H](C)NC(=O)[C@H](Cc2c[nH]c3ccccc23)NC(=O)[C@H](CCC(N)=O)NC(=O)[C@H](N)Cc2ccccc2)cc1)C(N)=O | 2250 nM |  |  | 
CC(C)C[C@H](NC(=O)[C@H](CC(C)C)NC(=O)[C@H](Cc1cnc[nH]1)NC(=O)c1ccccc1NC(=O)[C@H](C)NC(=O)[C@H](Cc1c[nH]c2ccccc12)NC(=O)[C@H](CCC(N)=O)NC(=O)[C@H](N)Cc1ccccc1)C(N)=O | 650 nM |  |  | 
CC(C)C[C@H](NC(=O)[C@H](CC(C)C)NC(=O)[C@H](Cc1cnc[nH]1)NC(=O)c1cccc(NC(=O)[C@H](C)NC(=O)[C@H](Cc2c[nH]c3ccccc23)NC(=O)[C@H](CCC(N)=O)NC(=O)[C@H](N)Cc2ccccc2)c1)C(N)=O | 300 nM |  |  | 
CC(C)C[C@H](NC(=O)[C@H](CC(C)C)NC(=O)[C@H](Cc1c[nH]cn1)NC(=O)CNC(=O)[C@@H](NC(=O)[C@H](C)NC(=O)[C@H](Cc1c[nH]c2ccccc12)NC(=O)[C@H](CCC(N)=O)NC(=O)C(N)Cc1ccccc1)C(C)C)C(N)=O (stereo in doubt) [listing 1 of 3 here] |  |  | 0.03 nM | 0.08 nM
CC(C)C[C@H](NC(=O)[C@H](CC(C)C)NC(=O)[C@H](Cc1c[nH]cn1)NC(=O)CNC(=O)[C@@H](NC(=O)[C@H](C)NC(=O)[C@H](Cc1c[nH]c2ccccc12)NC(=O)[C@H](CCC(N)=O)NC(=O)C(N)Cc1ccccc1)C(C)C)C(N)=O (stereo in doubt) [listing 2 of 3 here] | 3.2 nM |  |  | 
CC(C)C[C@H](NC(=O)[C@H](CC(C)C)NC(=O)[C@H](Cc1c[nH]cn1)NC(=O)CNC(=O)[C@@H](NC(=O)[C@H](C)NC(=O)[C@H](Cc1c[nH]c2ccccc12)NC(=O)[C@H](CCC(N)=O)NC(=O)C(N)Cc1ccccc1)C(C)C)C(N)=O (stereo in doubt) [listing 3 of 3 here] |  | 6.3 nM |  | 
